From PubChem BioAssay
PvdQ acylase – P. aeruginosa PvdQ acylase inhibition | 340,000 tested, 0.063% active | inhibition, % at 10 µM | purified PvdQ acylase, fluorescence plate reader; in the data active = inhibition above about 30%, passing the limit was not always enough;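 also: 0% = vehicle neutral wells and 100% = reference inhibitor wells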
VIM-2 inhibitor – blocks Pseudomonas aeruginosa VIM-2 metallo-beta-lactamase; purified VIM-2, nitrocefin hydrolysis, epi-absorbance fluorescence; 290,000 tested, 0.89% active; AID 1527; inhibition, % at 5.6 µM;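 active = inhibition above the mean of all tested compounds plus 3 SD, cutoff set per screening run, cut at about 7.5% in these data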;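 also: red hydrolysis product quenches plate fluorescence so inhibitors raise well fluorescence; 0% = enzyme with DMSO and 100% = DMSO without enzyme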
RAD54 inh – RAD54 (human) branch migration inhibition. 360,000 tested, 0.14% active. inhibition, % at 10.4 µM. RAD54 Holliday junction branch migration, FAM/BHQ fluorescence;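 active = mean normalized replicate activity at least 40 and at least half of replicates scoring 40 or more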;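 also: 0% = median of neutral control wells and 100% = median of positive control wells; inhibitors cause a drop in the FAM fluorescence signal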
Target sequence (Q92698 whole entry, looked up): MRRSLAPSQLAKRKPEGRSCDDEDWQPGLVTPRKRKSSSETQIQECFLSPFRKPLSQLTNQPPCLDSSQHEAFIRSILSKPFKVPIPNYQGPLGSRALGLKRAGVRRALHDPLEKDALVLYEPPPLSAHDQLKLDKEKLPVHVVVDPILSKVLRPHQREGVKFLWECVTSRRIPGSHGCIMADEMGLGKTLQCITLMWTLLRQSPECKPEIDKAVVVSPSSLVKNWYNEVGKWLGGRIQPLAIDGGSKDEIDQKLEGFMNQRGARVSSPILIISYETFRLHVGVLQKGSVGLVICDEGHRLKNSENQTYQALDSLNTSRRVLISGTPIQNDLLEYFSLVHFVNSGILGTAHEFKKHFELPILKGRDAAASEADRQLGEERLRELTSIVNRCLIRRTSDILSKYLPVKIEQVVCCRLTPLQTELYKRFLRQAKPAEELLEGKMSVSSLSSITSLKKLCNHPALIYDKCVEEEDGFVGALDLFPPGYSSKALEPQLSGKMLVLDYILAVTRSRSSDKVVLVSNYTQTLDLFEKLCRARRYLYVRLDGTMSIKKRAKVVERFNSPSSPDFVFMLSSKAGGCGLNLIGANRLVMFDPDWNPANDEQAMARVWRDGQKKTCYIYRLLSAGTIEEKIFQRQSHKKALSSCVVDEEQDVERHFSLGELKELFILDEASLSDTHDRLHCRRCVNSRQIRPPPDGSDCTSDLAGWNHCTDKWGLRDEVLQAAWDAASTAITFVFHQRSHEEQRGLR
IMP-1 inh – blocks Pseudomonas aeruginosa IMP-1 metallo-beta-lactamase | purified IMP-1, nitrocefin hydrolysis, epi-absorbance fluorescence | inhibition, % at 5.6 µM | 290,000 tested, 0.45% active | AID 1556;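 active = inhibition above the mean plus 3 SD of all compounds in the same screening run, cut at about 4.5% in these data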;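 also: 0% = IMP-1 with DMSO and 100% = DMSO wells lacking enzyme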
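System: Purified recombinant IMP-1 metallo-beta-lactamase enzyme | Measured by: Fluorescence quenching readout, ex 480/em 530 nm | Replication: Singlicate | Incubation: 15 min preincubation plus 25 min reaction at 25 °C | Evaluation: Percent inhibition from optical density relative to buffer-blank wells | Benchmarks: DMSO with and without IMP-1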
FID counter – counter-screen for HCV NS3 helicase inhibitors: DNA intercalator displacement. inhibition, % at 7.9 µM. 290,000 tested, 0.17% active. DNA fluorescent intercalator displacement, fluorescence. AID 1845; in the data active = inhibition above about 37%;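 also: 0% = vehicle and 100% = reference compound; higher means more ethidium bromide displaced from hairpin DNA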
An asterisk follows results filed as active. Sampled rows, rich in hits. Any-hit rate of the full collection: about 1%.

What do the screens show for `CCn1c(=O)c2cc(C(=O)NCCCOC)sc2c2ccccc21`?
PvdQ acylase: -3; VIM-2 inhibitor: 9.0*; RAD54 inh: 12; IMP-1 inh: -2; FID counter: -26

What do the screens show for `O=S(=O)(Nc1ccccc1N1CCCCC1)c1ccc(F)cc1`?
PvdQ acylase: -9; VIM-2 inhibitor: 0; RAD54 inh: -2; IMP-1 inh: 4.7*; FID counter: -16

How did COc1cc(Br)c(CNc2cc(C)ccc2C)cc1OC do in these assays?
PvdQ acylase: -10; VIM-2 inhibitor: -2; RAD54 inh: -6; IMP-1 inh: 4.7*; FID counter: -6

Results for COc1cccc(-c2nc(N3CCN(C)CC3)c3ccccc3n2)c1O ?
PvdQ acylase: 3; VIM-2 inhibitor: 10*; IMP-1 inh: -2; FID counter: 34

Results for CN(CC(=O)Nc1cccc(S(=O)(=O)N(C)C)c1)Cc1ccccc1 ?
PvdQ acylase: -14; VIM-2 inhibitor: 1; RAD54 inh: -5; IMP-1 inh: -2; FID counter: -6

What do the screens show for `Cc1ccccc1NC(=O)c1nnn(-c2ccc3c(c2)OCCO3)c1N`?
PvdQ acylase: -23; VIM-2 inhibitor: 0; RAD54 inh: -9; IMP-1 inh: -2; FID counter: -11

What do the screens show for `CC(=O)c1c(C)n(-c2ccc(Br)cc2)c2ccc(O)cc12`?
PvdQ acylase: -6; VIM-2 inhibitor: 2; RAD54 inh: -4; IMP-1 inh: -1; FID counter: -8

Results for O=C(Cc1ccncc1)N[C@H]1CC[C@@H](CCn2cc(-c3ccccc3F)nn2)O[C@@H]1CO ?
RAD54 inh: 1

What do the screens show for `O=C(C1CCC1)N1CCN(c2ccc(Cl)cc2)CC1`?
PvdQ acylase: 36*; VIM-2 inhibitor: -2; RAD54 inh: 12; IMP-1 inh: -2; FID counter: -13

What do the screens show for `Cc1ccc(NC(=O)c2ccc(NCCCN3CCC(C)CC3)c([N+](=O)[O-])c2)cc1F`?
PvdQ acylase: 9; VIM-2 inhibitor: -3; IMP-1 inh: -4; FID counter: 41*

How did Nc1c(C(=O)c2ccccc2)sc2nsc(SCCN3CCCC3)c12 do in these assays?
PvdQ acylase: -7; VIM-2 inhibitor: 8.3*; RAD54 inh: -44; IMP-1 inh: 2; FID counter: 5

How did O=C(CN1C(=O)/C(=C/c2ccc(F)cc2)SC1=S)NC1C=CS(=O)(=O)C1 (stereo not given) do in these assays?
PvdQ acylase: 3; VIM-2 inhibitor: -1; RAD54 inh: 12; IMP-1 inh: 4.8*; FID counter: -20

How did CCC(=O)Nc1nc2c(OC)ccc(OC)c2s1 do in these assays?
PvdQ acylase: -8; VIM-2 inhibitor: -1; RAD54 inh: 3; IMP-1 inh: 4.9*; FID counter: 3

How did COc1ccc(O)c(-c2[nH]ncc2C(=O)c2cccc(C)c2)c1 do in these assays?
PvdQ acylase: -12; VIM-2 inhibitor: -1; RAD54 inh: 4; IMP-1 inh: 5.1*; FID counter: -6

Results for Cc1ccc2nc3c(cc(C(=O)NCC4CCCO4)c(=N)n3C3CCCC3)c(=O)n2c1 (stereo not given) ?
PvdQ acylase: -46; VIM-2 inhibitor: 7.9*; RAD54 inh: 27; IMP-1 inh: -5; FID counter: -10

How did CCC(=O)N1C[C@H](C)[C@H](OC)CN(C)C(=O)c2ccc(NC(=O)COC)cc2OC[C@@H]1C do in these assays?
RAD54 inh: 1

What do the screens show for `Cc1c(C)c2ccc(OCC(=O)N3CCN(c4ccc(F)cc4)CC3)c(C)c2oc1=O`?
PvdQ acylase: -6; VIM-2 inhibitor: 3; RAD54 inh: 0; IMP-1 inh: -1; FID counter: -7

Results for CC(C)NC(=O)N(C)C[C@H]1Oc2ccc(NS(C)(=O)=O)cc2C(=O)N([C@@H](C)CO)C[C@H]1C ?
RAD54 inh: -3

Results for Cc1cc(NC(=O)C2C3C(=O)N(CC4CCCO4)C(C(=O)NCc4ccccc4)C34C=CC2(C)O4)no1 (stereo not given) ?
PvdQ acylase: 2; VIM-2 inhibitor: -3; IMP-1 inh: 5.0*; FID counter: -7

How did CC=Cc1ccc2n(c1=O)C[C@@H]1[C@@H](CO)[C@H](C(=O)NCCc3ccccc3)N(C(=O)CC)[C@H]21 (mixture of isomers) do in these assays?
RAD54 inh: -10

Results for CN(C)CCn1c(SCc2ccccc2C#N)nc2c(sc3ccccc32)c1=O ?
PvdQ acylase: -7; VIM-2 inhibitor: 10*; RAD54 inh: 15; IMP-1 inh: 3; FID counter: -1

Results for O=C(CN1C(=O)/C(=C/c2ccccc2)SC1=S)NC1C=CS(=O)(=O)C1 (stereo not given) ?
PvdQ acylase: -3; VIM-2 inhibitor: -1; RAD54 inh: -9; IMP-1 inh: 1; FID counter: -2

How did CCc1cccc(NC(=O)CCS(=O)(=O)c2ccc(Br)cc2)c1 do in these assays?
PvdQ acylase: -11; VIM-2 inhibitor: -1; RAD54 inh: 4; IMP-1 inh: 9.8*; FID counter: -15

What do the screens show for `COc1ccc(-c2onc3ccc(Br)cc23)cc1`?
PvdQ acylase: 34*; VIM-2 inhibitor: -4; RAD54 inh: -11; IMP-1 inh: -4; FID counter: -3

Results for Cc1nn(C)cc1NC(=O)C[C@H]1CC[C@H]2[C@H](COc3ccc(NC(=O)C4CCOCC4)cc3C(=O)N2C)O1 ?
RAD54 inh: 7

Results for CCc1nn(CC(=O)NCCCN(C)Cc2ccccc2)c(=O)c2cc3sc(C)cc3n12 ?
PvdQ acylase: -16; VIM-2 inhibitor: 9.0*; RAD54 inh: 3; IMP-1 inh: -1; FID counter: 25

Results for CC(=Cc1ccccc1)C=C1SC(=S)N(CCCC(=O)Nc2ccc(C(=O)O)c(O)c2)C1=O ?
RAD54 inh: 8

Results for CCc1c(C)c(C#N)c2nc3ccccc3n2c1NCC1CCCO1 (stereo not given) ?
PvdQ acylase: -14; VIM-2 inhibitor: 7.8*; RAD54 inh: 14; IMP-1 inh: -1; FID counter: -22

Results for OC[C@H]1[C@H](c2ccc(Br)cc2)[C@H]2CN(Cc3ccccn3)CCCCN21 ?
RAD54 inh: 3

How did COc1ccc(N(CN2C(=O)c3ccccc3C2=O)C(=O)C(C)C)cc1 do in these assays?
PvdQ acylase: -15; VIM-2 inhibitor: 0; RAD54 inh: 2; IMP-1 inh: -2; FID counter: -20

Results for Cn1cccc1C(=O)NC(=O)COC(=O)c1ccccc1O ?
PvdQ acylase: -7; VIM-2 inhibitor: -2; IMP-1 inh: -3; FID counter: -8

Results for O=Cc1coc2ccc3ccccc3c2c1=O ?
PvdQ acylase: -8; VIM-2 inhibitor: 3; RAD54 inh: 6; IMP-1 inh: 36*; FID counter: 21

Results for O=C(O)/C(=C\c1ccccc1OC(F)F)c1ccc(-c2ccccc2)cc1 ?
PvdQ acylase: -14; VIM-2 inhibitor: -2; RAD54 inh: 3; IMP-1 inh: 7.3*; FID counter: -22

What do the screens show for `COc1cc(C2CC(=O)Nc3ccccc3S2)cc(OC)c1OC` (stereo not given)?
PvdQ acylase: -6; VIM-2 inhibitor: 1; RAD54 inh: -1; IMP-1 inh: -1; FID counter: 89*

How did Cc1cc(C)c(S(=O)(=O)N2CCN(CCN3C(=O)c4cccc5cccc(c45)C3=O)CC2)cc1[N+](=O)[O-] do in these assays?
VIM-2 inhibitor: -1; IMP-1 inh: -3; FID counter: 2

What do the screens show for `CCCNC(=O)Nc1ccc2c(c1)OC[C@H](C)N(Cc1ccncc1)C[C@@H](C)[C@@H](OC)CN(C)C2=O`?
RAD54 inh: 4

What do the screens show for `O=C(Cc1ccccc1)Nc1ccccc1C(=O)Nc1ccccc1`?
PvdQ acylase: -5; VIM-2 inhibitor: -1; IMP-1 inh: -5; FID counter: -19
